EC50 and IC50 data for 38 molecules are collected here from ChEMBL document CHEMBL1129588, “Development of potent thrombin receptor antagonist peptides” (J Med Chem, 1996).

pEC50, pIC50: −log10 of the molar value. Starred links: 1 amine or outer side, 2 acyl side, 3 side chain; linkers in the order of their positions; H or OH if unused. Non-standard residues stand in square brackets, D forms with d. Residues, ends and D or L forms follow the SMILES beside them. *: point of attachment. X7 = CC(=O)N(C(=O)/C=C/c1ccc(F)cc1)[C@@H](Cc1ccc(F)cc1)C(=O)*; X8 = C#CC(=O)c1cccc(N([C@@H](Cc2ccc(F)cc2)C(=O)[*:2])[*:1])c1; X9 = CCC(=O)c1cccc(N([C@@H](Cc2ccc(F)cc2)C(=O)[*:2])[*:1])c1; X3 = CC(=O)N(C(=O)/C=C/c1ccccc1)[C@@H](Cc1ccc(F)cc1)C(=O)*; Phe(4-guanidino) = N=C(N)Nc1ccc(C[C@H](N)C(=O)O)cc1; Phe(4-F) = N[C@@H](Cc1ccc(F)cc1)C(=O)O; Benzoyl(4-Cl) = O=C(c1ccc(Cl)cc1)*; X10 = O=C(c1c[nH]c2ccccc12)*; X5 = O=C(c1cc2ccccc2[nH]1)*; Orn = NCCC[C@H](N)C(=O)O; X2 = O=S(=O)(c1cccs1)*

Test system in the first experiment: not listed separately
Kind of experiment: Concentration to stimulate human platelet aggregation. Format: functional. The method, boiled down:
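Peptides were added alone to gel-filtered human platelets, and aggregation was read by microtiter turbidity. EC₅₀ is the concentration stimulating 50% of maximum aggregation. N is the number of determinations. A peptide is called a partial agonist where maximum aggregation was not reached experimentally.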
In the case of `CC(C)C[C@H](NC(=O)[C@H](CC(C)C)NC(=O)[C@H](Cc1ccccc1)NC(=O)[C@@H](N)CO)C(=O)N[C@@H](CCCN=C(N)N)C(N)=O`, the pEC50 is 6.40.

With `CC(C)C[C@H](NC(=O)[C@H](CC(C)C)NC(=O)[C@H](Cc1ccc(N)cc1)NC(=O)[C@@H](N)CO)C(=O)N[C@@H](CCCN=C(N)N)C(N)=O`, the pEC50 was 4.74. Compared with the last molecule, the pEC50 is 1.66 log units lower.

In turn, `CC(C)C[C@H](NC(=O)[C@H](CC(C)C)NC(=O)[C@H](Cc1ccc(NC(=N)N)cc1)NC(=O)[C@@H](N)CO)C(=O)N[C@@H](CCCN=C(N)N)C(N)=O` had a pEC50 of less than 3.52.

Consider `CC(C)C[C@H](NC(=O)[C@H](CC(C)C)NC(=O)[C@H](CCc1ccccc1)NC(=O)[C@@H](N)CO)C(=O)N[C@@H](CCCN=C(N)N)C(N)=O`, for which the pEC50 is less than 3.52.

`CC(C)C[C@H](NC(=O)[C@H](CC(C)C)NC(=O)[C@H](Cc1ccc(I)cc1)NC(=O)[C@@H](N)CO)C(=O)N[C@@H](CCCN=C(N)N)C(N)=O` gave a pEC50 of 5.03.

The target in another experiment is T1, Proteinase-activated receptor 1 (Homo sapiens, UniProt P25116).
T1 sequence (P25116 whole entry): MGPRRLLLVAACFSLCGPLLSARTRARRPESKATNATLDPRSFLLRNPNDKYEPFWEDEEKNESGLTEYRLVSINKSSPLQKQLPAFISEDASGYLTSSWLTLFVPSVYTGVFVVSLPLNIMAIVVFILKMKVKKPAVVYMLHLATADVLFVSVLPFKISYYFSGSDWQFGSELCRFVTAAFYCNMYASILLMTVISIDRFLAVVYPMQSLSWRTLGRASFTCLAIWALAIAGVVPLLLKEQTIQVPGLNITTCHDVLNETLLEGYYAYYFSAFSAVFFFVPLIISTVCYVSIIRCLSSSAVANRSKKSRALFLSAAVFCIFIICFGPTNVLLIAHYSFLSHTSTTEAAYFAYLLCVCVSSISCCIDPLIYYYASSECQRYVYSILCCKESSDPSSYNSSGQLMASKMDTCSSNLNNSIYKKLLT
As to `CC#Cc1ccccc1C(=O)N(C(C)=O)[C@@H](Cc1ccc(F)cc1)C(=O)N[C@@H](Cc1ccc(NC(=N)N)cc1)C(=O)N[C@@H](CC(C)C)C(=O)N[C@@H](CCCN=C(N)N)C(N)=O`, the pIC50 is 7.64.

In turn, `CC(=O)N(C(=O)/C=C/c1cccc(Cl)c1)[C@@H](Cc1ccc(F)cc1)C(=O)N[C@@H](Cc1ccc(NC(=N)N)cc1)C(=O)N[C@@H](CC(C)C)C(=O)N[C@@H](CCCN=C(N)N)C(N)=O` had a pIC50 of 7.39. Compared with the last molecule, the pIC50 is 0.25 log units lower.

Molecule `CC(=O)N(C(=O)/C=C/c1ccccc1)[C@@H](Cc1ccc(F)cc1)C(=O)N[C@@H](Cc1c[nH]cn1)C(=O)N[C@@H](CC(C)C)C(=O)N[C@@H](CCCN=C(N)N)C(N)=O` showed a pIC50 of 6.33.

In turn, `CC(=O)N(C(=O)c1ccccc1N)[C@@H](Cc1ccc(F)cc1)C(=O)N[C@@H](Cc1ccc(NC(=N)N)cc1)C(=O)N[C@@H](CC(C)C)C(=O)N[C@@H](CCCN=C(N)N)C(N)=O` had a pIC50 of 6.00.

Regarding `CCCCC/C=C/CC(=O)N(C(C)=O)[C@@H](Cc1ccc(F)cc1)C(=O)N[C@@H](Cc1ccc(NC(=N)N)cc1)C(=O)N[C@@H](CC(C)C)C(=O)N[C@@H](CCCN=C(N)N)C(N)=O`, the pIC50 is 7.46.

For the molecule `CC(=O)N(C(=O)/C=C/c1ccccc1)[C@@H](Cc1ccc(F)cc1)C(=O)N[C@@H](CCCN=C(N)N)C(=O)N[C@@H](CC(C)C)C(=O)N[C@@H](CCCN=C(N)N)C(N)=O`, the pIC50 was 7.55. This pIC50 and that of the molecule before are within 0.2 log units of each other.

Molecule `CC(=O)N(C(=O)/C=C/c1ccc(F)cc1)[C@@H](Cc1ccc(F)cc1)C(=O)N[C@@H](Cc1ccc(NC(=N)N)cc1)C(=O)N[C@@H](CC(C)C)C(=O)N[C@@H](CCCN=C(N)N)C(=O)N[C@@H](CCCN)C(=O)CC(N)=O` showed a pIC50 of 7.60. The pIC50 values of the last two molecules are within 0.2 log units of each other.

Molecule `CC(=O)N(C(=O)/C=C/c1ccccc1)[C@@H](Cc1ccc(F)cc1)C(=O)N[C@@H](CCN=C(N)N)C(=O)N[C@@H](CC(C)C)C(=O)N[C@@H](CCCN=C(N)N)C(N)=O` showed a pIC50 of 7.55.

In turn, `CC(=O)N(C(=O)/C=C/c1ccccc1)[C@@H](Cc1ccc(F)cc1)C(=O)N[C@@H](CCCCN=C(N)N)C(=O)N[C@@H](CC(C)C)C(=O)N[C@@H](CCCN=C(N)N)C(N)=O` showed a pIC50 of 7.92.

As for `CC(=O)N(C(=O)/C=C/c1ccccc1)[C@@H](Cc1cccnc1)C(=O)N[C@@H](Cc1ccc(NC(=N)N)cc1)C(=O)N[C@@H](CC(C)C)C(=O)N[C@@H](CCCN=C(N)N)C(N)=O`, the pIC50 is 5.46.

`CC(=O)N(C(=O)/C=C/c1ccccc1)[C@@H](Cc1cccs1)C(=O)N[C@@H](Cc1ccc(NC(=N)N)cc1)C(=O)N[C@@H](CC(C)C)C(=O)N[C@@H](CCCN=C(N)N)C(N)=O` had a pIC50 of 7.38.

The molecule `CC(=O)N(C(=O)/C=C/c1ccccc1)[C@@H](CC1CCCCC1)C(=O)N[C@@H](Cc1ccc(NC(=N)N)cc1)C(=O)N[C@@H](CC(C)C)C(=O)N[C@@H](CCCN=C(N)N)C(N)=O` had a pIC50 of 7.03. Compared with the last molecule, the pIC50 is 0.35 log units lower.

`CC(=O)N(c1cccc(F)c1)[C@@H](Cc1ccc(F)cc1)C(=O)N[C@@H](Cc1ccc(NC(=N)N)cc1)C(=O)N[C@@H](CC(C)C)C(=O)N[C@@H](CCCN=C(N)N)C(N)=O` gave a negative-log IC50 (pIC50) of 6.80.

`CC(=O)N(c1ccccc1)[C@@H](Cc1ccc(F)cc1)C(=O)N[C@@H](Cc1ccc(NC(=N)N)cc1)C(=O)N[C@@H](CC(C)C)C(=O)N[C@@H](CCCN=C(N)N)C(N)=O` gave a pIC50 of 6.17.

The molecule `CC(=O)N(c1cccc(Cl)c1)[C@@H](Cc1ccc(F)cc1)C(=O)N[C@@H](Cc1ccc(NC(=N)N)cc1)C(=O)N[C@@H](CC(C)C)C(=O)N[C@@H](CCCN=C(N)N)C(N)=O` gave a pIC50 of 6.96.

`CC(=O)N(C(=O)/C=C/c1ccccc1)[C@@H](Cc1ccc(F)cc1)C(=O)N[C@@H](CCc1ccccc1)C(=O)N[C@@H](CC(C)C)C(=O)N[C@@H](CCCN=C(N)N)C(N)=O` had a pIC50 of 6.20.

In the case of `CC(=O)N(C(=O)Cc1cccc2ccccc12)[C@@H](Cc1ccc(F)cc1)C(=O)N[C@@H](Cc1ccc(NC(=N)N)cc1)C(=O)N[C@@H](CC(C)C)C(=O)N[C@@H](CCCN=C(N)N)C(N)=O`, the pIC50 was 5.79.

Consider `CC(=O)N(C(=O)/C=C/c1ccccc1)[C@@H](Cc1ccccc1)C(=O)N[C@@H](Cc1ccc(NC(=N)N)cc1)C(=O)N[C@@H](CC(C)C)C(=O)N[C@@H](CCCN=C(N)N)C(N)=O`, for which the pIC50 was 7.62.

For the molecule `CC(=O)N(C(=O)/C=C/c1ccccc1)[C@@H](Cc1ccc(F)cc1)C(=O)N[C@@H](Cc1ccc2ccccc2c1)C(=O)N[C@@H](CC(C)C)C(=O)N[C@@H](CCCN=C(N)N)C(N)=O`, the pIC50 was 6.61.

Consider `CC(=O)N(C(=O)/C=C/c1ccc(-c2ccccc2)cc1)[C@@H](Cc1ccc(F)cc1)C(=O)N[C@@H](Cc1ccc(NC(=N)N)cc1)C(=O)N[C@@H](CC(C)C)C(=O)N[C@@H](CCCN=C(N)N)C(N)=O`, for which the pIC50 was 5.82.

In the case of `C#CC(=O)c1cccc(N(C(C)=O)[C@@H](Cc2ccc(F)cc2)C(=O)N[C@@H](Cc2ccc(NC(=N)N)cc2)C(=O)N[C@@H](CC(C)C)C(=O)N[C@@H](CCCN=C(N)N)C(=O)N[C@@H](CCCN=C(N)N)C(N)=O)c1` (Ac-[X8][Phe(4-guanidino)]LRR-NH2), the pIC50 was 8.40.

`CCC(=O)c1cccc(N(C(C)=O)[C@@H](Cc2ccc(F)cc2)C(=O)N[C@@H](Cc2ccc(NC(=N)N)cc2)C(=O)N[C@@H](CC(C)C)C(=O)N[C@@H](CCCN=C(N)N)C(=O)N[C@@H](CCCN=C(N)N)C(N)=O)c1` (Ac-[X9][Phe(4-guanidino)]LRR-NH2): the pIC50 is 8.05.

Take `CC(C)C[C@H](NC(=O)[C@H](Cc1ccc(NC(=N)N)cc1)NC(=O)[C@H](Cc1ccc(F)cc1)NS(=O)(=O)c1cccs1)C(=O)N[C@@H](CCCN=C(N)N)C(N)=O` (X2-[Phe(4-F)][Phe(4-guanidino)]LR-NH2): the pIC50 was 5.05.

With `CC(=O)N(C(=O)/C=C/c1ccccc1)[C@@H](Cc1ccc(F)cc1)C(=O)N[C@@H](Cc1ccc(NC(=N)N)cc1)C(=O)N[C@@H](CC(C)C)C(=O)N[C@@H](CCCN=C(N)N)C(=O)N[C@@H](CCCN=C(N)N)C(N)=O` (X3-[Phe(4-guanidino)]LRR-NH2), the pIC50 was 8.12.

In the case of `CC(=O)N(C(=O)/C=C/c1ccccc1)[C@@H](Cc1ccc(F)cc1)C(=O)N[C@@H](Cc1ccc(NC(=N)N)cc1)C(=O)N[C@@H](CC(C)C)C(=O)N[C@@H](CCCN=C(N)N)C(=O)N[C@@H](CCCN)C(N)=O` (X3-[Phe(4-guanidino)]LR[Orn]-NH2), the pIC50 was 8.18. The pIC50 values of the last two molecules are within 0.2 log units of each other.

`CC(C)C[C@H](NC(=O)[C@H](Cc1ccc(NC(=N)N)cc1)NC(=O)[C@H](Cc1ccc(F)cc1)NC(=O)c1cc2ccccc2[nH]1)C(=O)N[C@@H](CCCN=C(N)N)C(N)=O` (X5-[Phe(4-F)][Phe(4-guanidino)]LR-NH2) gave a pIC50 of 7.62.

As to `CC(=O)N(C(=O)/C=C/c1ccc(F)cc1)[C@@H](Cc1ccc(F)cc1)C(=O)N[C@@H](Cc1ccc(NC(=N)N)cc1)C(=O)N[C@@H](CC(C)C)C(=O)N[C@@H](CCCN=C(N)N)C(=O)N[C@@H](CCCN=C(N)N)C(N)=O` (X7-[Phe(4-guanidino)]LRR-NH2), the pIC50 is 7.72.

`CC(C)C[C@H](NC(=O)[C@H](Cc1ccc(NC(=N)N)cc1)NC(=O)[C@H](Cc1ccc(F)cc1)NC(=O)c1c[nH]c2ccccc12)C(=O)N[C@@H](CCCN=C(N)N)C(N)=O` (X10-[Phe(4-F)][Phe(4-guanidino)]LR-NH2): the pIC50 is 7.72.

Molecule `CC(=O)N(C(=O)/C=C/c1ccc(F)cc1)[C@@H](Cc1ccc(F)cc1)C(=O)N[C@@H](Cc1ccc(NC(=N)N)cc1)C(=O)N[C@@H](CC(C)C)C(=O)N[C@@H](CCCN=C(N)N)C(N)=O` (stereo in doubt; 43) gave a negative logarithm of the IC50 (pIC50) of 7.70.

`CC(=O)N(C(=O)/C=C/c1ccc(C)cc1)[C@@H](Cc1ccc(F)cc1)C(=O)N[C@@H](Cc1ccc(NC(=N)N)cc1)C(=O)N[C@@H](CC(C)C)C(=O)N[C@@H](CCCN=C(N)N)C(N)=O` (stereo in doubt; 45) had a pIC50 of 7.47.

Regarding `CC(=O)N(C(=O)/C=C/c1ccc(F)cc1)[C@@H](Cc1ccc(F)cc1)C(=O)N[C@@H](Cc1ccc(NC(=N)N)cc1)C(=O)N[C@@H](CC(C)C)C(=O)N[C@@H](CCCN=C(N)N)C(N)=O` (stereo in doubt; 62), the pIC50 is 7.64.

Molecule `CC(=O)N(C(=O)/C=C/c1ccc(C)cc1)[C@@H](Cc1ccc(F)cc1)C(=O)N[C@@H](Cc1ccc(NC(=N)N)cc1)C(=O)N[C@@H](CC(C)C)C(=O)N[C@@H](CCCN=C(N)N)C(N)=O` (stereo in doubt; 63) had a pIC50 of 7.37. This pIC50 is 0.27 log units lower than that of the molecule before.

`CC(C)C[C@H](NC(=O)[C@H](Cc1ccc(NC(=N)N)cc1)NC(=O)[C@H](Cc1ccc(F)cc1)NC(=O)c1ccc(Cl)cc1)C(=O)N[C@@H](CCCN=C(N)N)C(N)=O` ({Benzoyl(4-Cl)}-[Phe(4-F)][Phe(4-guanidino)]LR-NH2) showed a pIC50 of 7.59. This pIC50 is 0.22 log units higher than that of the molecule before.
